High-throughput results deposited in PubChem by The Scripps Research Institute Molecular Screening Center.
A selection: hits, their analogues and other compounds. The true share with any hit is near 2.3%.
PLC-gamma1 inh = inhibitors of human phospholipase C gamma1; P19174; purified PLC-gamma1, fluorogenic substrate, fluorescence; inhibition, % at 12.2 µM; actives 0.84% (n = 370,000); AID 720700; in the data active = inhibition above about 9.5%
PLC-beta3 inh = inhibitors of human phospholipase C beta3; inhibition, % at 12.2 µM; Purified PLC-beta3, fluorogenic substrate, fluorescence; AID 720704; Q01970; actives 0.18% (n = 370,000)
Tb MetRS inh = blocks T. brucei methionyl-tRNA synthetase activity; purified T. brucei MetRS, ATP depletion, Kinase-Glo luminescence; inhibition, % at 11.9 µM; actives 0.4% (n = 360,000);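 active = inhibition above a per-plate cutoff of the control wells' mean inhibition plus 3 SD, cut at about 5.5% in these data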
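Test system – parasite MetRS enzyme · Reagent – substrates ATP, L-methionine and bulk Escherichia coli tRNA · Doses – 11.9 µM compound single dose, 0.9% DMSO · Times – 15 min enzyme-compound preincubation, 2 h reaction, 10 min detection, 25 °C · Signal – Kinase-Glo luminescence, ATP depletion format · Controls – DMSO-only wells as low control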
ADAM10 inh = inhibits human ADAM10 | recombinant ADAM10, EDANS/DABCYL FRET peptide cleavage, 3 h | inhibition, % at 7 µM | O14672 | actives 0.62% (n = 370,000);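 active = inhibition above a per-campaign cutoff equal to the mean of compounds falling between control-based bounds plus 3 SD, cut at about 20% in these data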
Target sequence (O14672 214-748 limits assumed): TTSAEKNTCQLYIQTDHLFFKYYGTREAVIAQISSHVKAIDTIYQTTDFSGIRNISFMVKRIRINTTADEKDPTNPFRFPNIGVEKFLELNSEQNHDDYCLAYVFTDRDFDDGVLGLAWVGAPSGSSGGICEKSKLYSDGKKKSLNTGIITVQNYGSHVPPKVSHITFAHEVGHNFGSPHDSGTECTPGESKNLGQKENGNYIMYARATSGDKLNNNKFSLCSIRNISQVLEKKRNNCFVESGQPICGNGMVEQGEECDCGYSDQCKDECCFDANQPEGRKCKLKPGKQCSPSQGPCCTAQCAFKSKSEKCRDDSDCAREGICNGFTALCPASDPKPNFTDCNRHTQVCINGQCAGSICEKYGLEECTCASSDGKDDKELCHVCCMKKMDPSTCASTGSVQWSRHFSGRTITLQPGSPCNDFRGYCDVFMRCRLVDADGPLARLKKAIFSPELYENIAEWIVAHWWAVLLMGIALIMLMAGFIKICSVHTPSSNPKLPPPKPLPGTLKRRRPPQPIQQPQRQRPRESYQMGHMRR
ADAM17 inh = ADAM17 inhibition, QFRET primary screen; AID 720648; P78536; actives 0.83% (n = 370,000); recombinant ADAM17, EDANS/DABCYL FRET peptide cleavage; inhibition, % at 6.95 µM;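 active = inhibition above the mean of compounds lying between control limits plus 3 SD, set per campaign, cut at about 8.5% in these data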
ADAM10 ctr = inhibits human ADAM10 in ADAM17 exosite counter-screen | shares compounds with ADAM17 inh | recombinant ADAM10, EDANS/DABCYL FRET peptide cleavage, 3 h | inhibition, % at 6.95 µM | actives 47% (n = 2,900) | AID 743256;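 active = mean inhibition over the triplicate runs exceeds the activity threshold set in the earlier primary screen, cut at about 20% in these data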
ADAM17 confirm = confirmation of inhibitors of human ADAM17; inhibition, % at 6.95 µM; shares compounds with ADAM17 inh; AID 743257; recombinant ADAM17, EDANS/DABCYL QFRET peptide cleavage; actives 65% (n = 2,900);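 active = mean inhibition across replicates above the hit cutoff set in the primary screen, cut at about 8.5% in these data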
PLCg1 ctr = PLC-gamma1 inhibition, counter-screen for PLC-beta3 hits; purified PLC-gamma1, fluorogenic substrate, fluorescence; shares compounds with PLC-gamma1 inh; actives 3.1% (n = 3,300); inhibition, % at 12.3 µM; in the data active = inhibition above about 9.5%
PLCbeta3 conf = human PLC-beta3 inhibition, confirmation | actives 1% (n = 3,300) | purified PLC-beta3, fluorogenic substrate fluorescence | inhibition, % at 12.3 µM | AID 743261 | shares compounds with PLC-gamma1 inh
Hits are given with their value. Rule as the data show it, unless noted: active = inhibition above about 11%; inactive = the rest.

What do the screens show for `Cc1cccc(N2CCN(C(=O)c3ccc4ncsc4c3)CC2)c1C`?
PLC-gamma1 inh: 11.9; PLC-beta3 inh: inactive; Tb MetRS inh: inactive; ADAM10 inh: inactive; ADAM17 inh: 8.9; ADAM10 ctr: inactive; ADAM17 confirm: inactive; PLCg1 ctr: inactive; PLCbeta3 conf: inactive

What do the screens show for `CCCCCNC(=O)C(c1ccnc2ccccc12)n1c(=O)c(-c2cc3ccccc3[nH]2)nc2ccccc21` (stereo unspecified)?
PLC-gamma1 inh: inactive; PLC-beta3 inh: inactive; Tb MetRS inh: inactive; ADAM10 inh: inactive; ADAM17 inh: inactive

How did COc1ccc(C(=O)c2c(-c3cccc(C)c3)oc3ccc(N4CCOCC4)cc23)cn1 do in these assays?
PLC-gamma1 inh: inactive; PLC-beta3 inh: inactive; Tb MetRS inh: inactive; ADAM10 inh: inactive; ADAM17 inh: inactive

What do the screens show for `CC(=O)[C@@]1(O)[C@H](C)CC2C3CC=C4CC(OP(=O)(O)O)CC[C@]4(C)C3CC[C@@]21C` (stereo partly specified)?
PLC-gamma1 inh: inactive; PLC-beta3 inh: inactive; Tb MetRS inh: inactive; ADAM10 inh: inactive; ADAM17 inh: inactive

Results for Cc1c(C(=O)N(C)Cc2ccc(F)cc2)sc(=O)n1Cc1ccc(Cl)c(Cl)c1 ?
PLC-gamma1 inh: inactive; PLC-beta3 inh: inactive; Tb MetRS inh: inactive; ADAM10 inh: inactive; ADAM17 inh: inactive

How did Nn1cnnc1N/N=C/c1ccccc1C(F)(F)F do in these assays?
PLC-gamma1 inh: inactive; PLC-beta3 inh: inactive; Tb MetRS inh: inactive; ADAM10 inh: inactive; ADAM17 inh: inactive

Results for Cc1cc(-c2ccccc2)n[nH]1 ?
PLC-gamma1 inh: inactive; PLC-beta3 inh: inactive; Tb MetRS inh: inactive; ADAM10 inh: inactive; ADAM17 inh: inactive

How did CCOc1ccc(CNC(=S)N/N=C/c2ccc(OC)c(OC)c2)cc1 do in these assays?
PLC-gamma1 inh: inactive; PLC-beta3 inh: inactive; Tb MetRS inh: inactive; ADAM10 inh: inactive; ADAM17 inh: 8.7; ADAM10 ctr: inactive; ADAM17 confirm: 14.6

How did Cc1ccccc1-c1nnn(Cc2ccc(F)cc2Cl)n1 do in these assays?
PLC-gamma1 inh: 10.7; PLC-beta3 inh: inactive; Tb MetRS inh: inactive; ADAM10 inh: inactive; ADAM17 inh: 10.2; ADAM10 ctr: inactive; ADAM17 confirm: 11.2; PLCg1 ctr: inactive; PLCbeta3 conf: inactive

What do the screens show for `CC1CCN(N=Nc2nc3c([nH]2)c(=O)n(C)c(=O)n3C)CC1`?
PLC-gamma1 inh: 9.9; PLC-beta3 inh: inactive; Tb MetRS inh: inactive; ADAM10 inh: inactive; ADAM17 inh: 17.0; ADAM10 ctr: inactive; ADAM17 confirm: 9.3; PLCg1 ctr: inactive; PLCbeta3 conf: inactive

What do the screens show for `O=S1(=O)CCN2C(c3ccc4c(c3)CCCC4)=CSC2=N1`?
PLC-gamma1 inh: inactive; PLC-beta3 inh: 11; Tb MetRS inh: inactive; ADAM10 inh: inactive; ADAM17 inh: 8.7; ADAM10 ctr: 24; ADAM17 confirm: 12

Results for COc1ccc(Cn2cc(F)c(=O)n(CCC(C)C)c2=O)cc1[N+](=O)[O-] ?
PLC-gamma1 inh: 13.0; PLC-beta3 inh: inactive; Tb MetRS inh: inactive; ADAM10 inh: inactive; ADAM17 inh: 9.8; ADAM10 ctr: inactive; ADAM17 confirm: inactive; PLCg1 ctr: inactive; PLCbeta3 conf: inactive

What do the screens show for `CCOC(=O)c1c(NC(=O)C2CC2)sc2c1CC(C)(C)OC2`?
PLC-gamma1 inh: inactive; PLC-beta3 inh: inactive; Tb MetRS inh: inactive; ADAM10 inh: inactive; ADAM17 inh: inactive

What do the screens show for `COc1cccc(C2c3[nH]c4ccccc4c3C[C@H]3C(=O)N(CCCOC(C)C)CC(=O)N23)c1` (stereo partly specified)?
PLC-gamma1 inh: inactive; PLC-beta3 inh: inactive; Tb MetRS inh: inactive; ADAM10 inh: inactive; ADAM17 inh: inactive

Results for CCOC(=O)C1CCN(C(=O)c2ccc3c(=O)n4nc(Nc5ccccc5OC)sc4nc3c2)CC1 ?
PLC-gamma1 inh: inactive; PLC-beta3 inh: inactive; Tb MetRS inh: inactive; ADAM10 inh: inactive; ADAM17 inh: inactive

How did OCC1(Cc2cccc(Cl)c2)CCCN(Cc2sc(N3CCCC3)nc2Cl)C1 (stereo unspecified) do in these assays?
PLC-gamma1 inh: 12.8; PLC-beta3 inh: inactive; Tb MetRS inh: inactive; ADAM10 inh: inactive; ADAM17 inh: 10.2; ADAM10 ctr: inactive; ADAM17 confirm: 9.7; PLCg1 ctr: inactive; PLCbeta3 conf: inactive

How did CC1=NN(c2ccccc2)C(=O)/C1=C/c1cccs1 do in these assays?
PLC-gamma1 inh: 25; PLC-beta3 inh: 16; Tb MetRS inh: inactive; ADAM10 inh: inactive; ADAM17 inh: 10; ADAM10 ctr: inactive; ADAM17 confirm: inactive; PLCg1 ctr: inactive; PLCbeta3 conf: inactive

What do the screens show for `O=[N+]([O-])c1ccc(C(O)C(CO)NC(=S)Nc2ccccc2)cc1` (stereo unspecified)?
PLC-gamma1 inh: 9.8; PLC-beta3 inh: inactive; Tb MetRS inh: inactive; ADAM10 inh: inactive; ADAM17 inh: 8.8; ADAM10 ctr: inactive; ADAM17 confirm: inactive; PLCg1 ctr: inactive; PLCbeta3 conf: inactive

Results for COc1ccccc1-c1cnc(C(O)c2cc(C)c(OC)c(C)c2)[nH]1 (stereo unspecified) ?
PLC-gamma1 inh: inactive; PLC-beta3 inh: inactive; Tb MetRS inh: inactive; ADAM10 inh: inactive; ADAM17 inh: inactive

Results for O=C(NC1CC1)C1=NOC(CNc2ncc(C(F)(F)F)cc2Cl)C1 (stereo unspecified) ?
PLC-gamma1 inh: inactive; PLC-beta3 inh: inactive; Tb MetRS inh: inactive; ADAM10 inh: inactive; ADAM17 inh: inactive

What do the screens show for `CCc1nc2ccc(C(=O)NCCCN(C)C)cn2c1N(C)CCCc1ccccc1`?
PLC-gamma1 inh: inactive; PLC-beta3 inh: inactive; Tb MetRS inh: inactive; ADAM10 inh: inactive; ADAM17 inh: inactive

What do the screens show for `COc1ccc(CNS(=O)(=O)c2cc3c(cc2Br)CC(C)N3C(C)=O)cc1` (stereo unspecified)?
PLC-gamma1 inh: inactive; PLC-beta3 inh: inactive; ADAM10 inh: inactive; ADAM17 inh: inactive

How did CNC(=O)C1CC(=O)N/C(=N/N=C(\C)c2cccs2)S1 (stereo unspecified) do in these assays?
PLC-gamma1 inh: inactive; PLC-beta3 inh: 11.5; Tb MetRS inh: inactive; ADAM10 inh: inactive; ADAM17 inh: 10.0; ADAM10 ctr: inactive; ADAM17 confirm: 13.5; PLCg1 ctr: inactive; PLCbeta3 conf: inactive
